Laboratory results: ChEMBL document CHEMBL1123571, “[(6,7-Dichlorobenzo[b]thien-5-yl)oxy]acetic acids and 1,1-dioxides. 1. A structurally novel class of diuretics with hypotensive activity” (1987)
Several values for one entry are separate records, joined by “and”; a condition that tells them apart may be missing. Equal values may be shown once.

Key:
Mus musculus [1] = assay: Diuretic activity in saline loaded mice, activity is expressed as the sodium present in urine as mean milli equivalent/kg per 5 hr at 64 mg/kg oral dose; assay type: functional
Procedure, shortened: (§1)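 Male CD-1 mice (18–24 g), 10 per treatment group, housed five per metabolic cage. Compound was given orally in 1% saline at 10 mL/kg, with a vehicle control group. Pooled urine was analysed for sodium by flame photometry. Values are mean mequiv/kg over 0–5 h.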

Rattus norvegicus [2] = assay: Hypotensive activity was determined in Spontaneously hypertensive rats (SHR) and peak decrease in systolic blood pressure on third day,2h post administration of 50 mg/kg oral dose was determined; assay type: functional, Artery
Procedure, shortened: (§2)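 Okamoto-Aoki spontaneously hypertensive rats were dosed orally every day with compound suspended in distilled water with Tween 80. Systolic BP was taken by tail-cuff plethysmography on day 1 (predose, 2 h), day 3 (predose, 2 h) and day 5 (predose, 2 and 4 h). The value is the peak fall at day 3, 2 h postdose, ± SEM. Four rats were used in the screen and 4–8 per dose in dose-response.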

Rattus norvegicus [3] = assay: Hypotensive activity was determined in Spontaneously hypertensive rats (SHR) and initial blood pressure was determined at 50 mg/kg oral dose; assay type: functional
Mus musculus [4] = assay: Compound was tested for diuretic activity in saline loaded mice, activity is expressed as the sodium present in urine as mean milli equivalent/kg per 5 hr at 128 mg/kg oral dose; assay type: functional; procedure, shortened: as §1
Mus musculus [5] = assay: Compound was tested for diuretic activity in saline loaded mice, activity is expressed as the sodium present in urine as mean milli equivalent/kg per 5 hr at 32 mg/kg oral dose; assay type: functional; procedure, shortened: as §1
Rattus norvegicus [6] = assay: Hypotensive activity was determined in Spontaneously hypertensive rats (SHR) and initial blood pressure was determined at 10 mg/kg oral dose; assay type: functional
Rattus norvegicus [7] = assay: Hypotensive activity was determined in Spontaneously hypertensive rats (SHR) and initial blood pressure was determined at 30 mg/kg oral dose; assay type: functional
Rattus norvegicus [8] = assay: Hypotensive activity was determined in Spontaneously hypertensive rats (SHR) and peak decrease in systolic blood pressure on third day,2h post administration of 10 mg/kg oral dose was determined; assay type: functional, Artery; procedure, shortened: as §2
Rattus norvegicus [9] = assay: Hypotensive activity was determined in Spontaneously hypertensive rats (SHR) and peak decrease in systolic blood pressure on third day,2h post administration of 30 mg/kg oral dose was determined; assay type: functional, Artery; procedure, shortened: as §2
Mus musculus [10] = assay: Compound was tested for diuretic activity in saline loaded mice, activity is expressed as the sodium present in urine as mean milli equivalent/kg per 5 hr at 16 mg/kg oral dose; assay type: functional; procedure, shortened: as §1
Rattus norvegicus [11] = assay: Hypotensive activity was determined in Spontaneously hypertensive rats (SHR) and initial blood pressure was determined at 3 mg/kg oral dose; assay type: functional
Rattus norvegicus [12] = assay: Hypotensive activity was determined in Spontaneously hypertensive rats (SHR) and peak decrease in systolic blood pressure on third day,2h post administration of 3 mg/kg oral dose was determined; assay type: functional, Artery; procedure, shortened: as §2
Rattus norvegicus [13] = organism: Rattus norvegicus; assay: Initial blood pressure before treatment; assay type: functional
Procedure, shortened: (§3)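 Grollman renal hypertension (one kidney, one wrap) in male Sprague-Dawley rats. Under pentobarbital (50 mg/kg ip) the right kidney was removed and silk sutures were tied around both poles of the left kidney. After 3 weeks, rats with systolic BP >150 mmHg were selected. Oral dosing followed. Systolic BP was measured by tail-cuff plethysmography as day/hour readings, and the change was taken against the initial pressure.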

Rattus norvegicus [14] = assay: Hypotensive activity after 10 mg/kg oral dose in rats (Change in blood pressure after treatment (day/hours)); assay type: functional; procedure, shortened: as §3
Rattus norvegicus [15] = organism: Rattus norvegicus; assay: Change in blood pressure (Initial blood pressure- Post drug blood pressure); assay type: functional; procedure, shortened: as §3
Rattus norvegicus [16] = assay: Hypotensive activity after 50 mg/kg oral dose in rats (Change in blood pressure after treatment (day/hours)); assay type: functional; procedure, shortened: as §3

SMILES | mequiv of Na+/kg (Mus musculus [1]) | Change in BP (Rattus norvegicus [2]) [mmHg] | Initial blood pressure (Rattus norvegicus [3]) [mmHg] | further results
CCC(=O)c1cc2cc(OCC(=O)O)c(Cl)c(Cl)c2s1 | 1.18 0-5h | -1 | 173 | 
CC(=O)c1cc2cc(OCC(=O)O)c(Cl)c(Cl)c2s1 | 1.16 0-5h | -28 | 199 | 
CC(C)C1=Cc2cc(OCC(=O)O)c(Cl)c(Cl)c2S1(=O)=O | 2.58 0-5h | -33 | 192 | mequiv of Na+/kg (Mus musculus [4]): 5.32 0-5h; mequiv of Na+/kg (Mus musculus [5]): 0.88 0-5h
CC(C)CC1=Cc2cc(OCC(=O)O)c(Cl)c(Cl)c2S1(=O)=O | 3.24 0-5h | -14 | 176 | 
O=C(O)COc1cc2ccsc2c(Cl)c1Cl | 1 0-5h | 2 | 201 | 
O=C(O)COc1cc2c(c(Cl)c1Cl)S(=O)(=O)C1=C2CCCC1 | 0 0-5h | -8 | 179 | 
CCCCc1cc2cc(OCC(=O)O)c(Cl)c(Cl)c2s1 | 0.88 0-5h | -47 | 173 | Initial blood pressure (Rattus norvegicus [6]): 171 mmHg; Initial blood pressure (Rattus norvegicus [7]): 173 mmHg; Change in BP (Rattus norvegicus [8]): -17 mmHg; Change in BP (Rattus norvegicus [9]): -16 mmHg
Cc1csc2c(Cl)c(Cl)c(OCC(=O)O)cc12 | 0.8 0-5h | -12 | 203 | 
O=C(O)COc1cc2c(c(Cl)c1Cl)S(=O)(=O)C=C2 | 0.33 0-5h | -3 | 201 | 
CC(C)c1cc2cc(OCC(=O)O)c(Cl)c(Cl)c2s1 | 2.52 0-5h | -41 | 179 | Initial blood pressure (Rattus norvegicus [6]): 178 mmHg; mequiv of Na+/kg (Mus musculus [5]): 1.64 0-5h; Initial blood pressure (Rattus norvegicus [7]): 195 mmHg; Change in BP (Rattus norvegicus [8]): -14 mmHg; Change in BP (Rattus norvegicus [9]): -32 mmHg; mequiv of Na+/kg (Mus musculus [10]): 1.24 0-5h
O=C(O)COc1cc2c(c(Cl)c1Cl)S(=O)(=O)C(C1CCCCC1)=C2 | 1.25 0-5h | -43 | 202 | Initial blood pressure (Rattus norvegicus [11]): 187 mmHg; Initial blood pressure (Rattus norvegicus [7]): 167 mmHg; Change in BP (Rattus norvegicus [9]): -30 mmHg; Change in BP (Rattus norvegicus [12]): -32 mmHg
CCCc1cc2cc(OCC(=O)O)c(Cl)c(Cl)c2s1 | 1.74 0-5h | -1 | 181 | 
CCCC1=Cc2cc(OCC(=O)O)c(Cl)c(Cl)c2S1(=O)=O | 3.13 0-5h |  |  | mequiv of Na+/kg (Mus musculus [4]): 4.99 0-5h; Initial blood pressure (Rattus norvegicus [13]): 166 mmHg; mequiv of Na+/kg (Mus musculus [5]): 1.79 0-5h; Initial blood pressure (Rattus norvegicus [11]): 205 mmHg; Initial blood pressure (Rattus norvegicus [7]): 202 mmHg; Post drug blood pressure (Rattus norvegicus [14]): 135 mmHg and 156 mmHg and 153 mmHg and 167 mmHg; Change in BP (Rattus norvegicus [9]): -64 mmHg; mequiv of Na+/kg (Mus musculus [10]): 1.06 0-5h; Change in BP (Rattus norvegicus [12]): -52 mmHg
CCCCC1=Cc2cc(OCC(=O)O)c(Cl)c(Cl)c2S1(=O)=O | 2.42 0-5h | -24 | 185 | 
CC1=C(C)S(=O)(=O)c2c1cc(OCC(=O)O)c(Cl)c2Cl | 0.92 0-5h | -17 | 165 | 
O=C(O)COc1cc2cc(CO)sc2c(Cl)c1Cl | 1.23 0-5h | -5 | 199 | 

SMILES | mequiv of Na+/kg (Mus musculus [1]) | Change in BP (Rattus norvegicus [2]) [mmHg] | Initial blood pressure (Rattus norvegicus [3]) [mmHg] | further results
CC1=Cc2cc(OCC(=O)O)c(Cl)c(Cl)c2S1(=O)=O | 4.34 0-5h | -25 | 180 | mequiv of Na+/kg (Mus musculus [4]): 6.36 0-5h; mequiv of Na+/kg (Mus musculus [5]): 2.11 0-5h; mequiv of Na+/kg (Mus musculus [10]): 1.33 0-5h
CCC1=Cc2cc(OCC(=O)O)c(Cl)c(Cl)c2S1(=O)=O | 3.35 0-5h | -8 | 213 | mequiv of Na+/kg (Mus musculus [4]): 6.51 0-5h; mequiv of Na+/kg (Mus musculus [5]): 1.84 0-5h; mequiv of Na+/kg (Mus musculus [10]): 0.66 0-5h
O=C(O)COc1cc2c3c(sc2c(Cl)c1Cl)CCCC3 | 0.45 0-5h | -12 | 177 | 
O=C(O)COc1cc2cc(C3CCCCC3)sc2c(Cl)c1Cl | 1.6 0-5h | 2 | 178 | 
Cc1sc2c(Cl)c(Cl)c(OCC(=O)O)cc2c1C | 0.13 0-5h | -37 | 192 | 
O=C(O)COc1cc2c(c(Cl)c1Cl)S(=O)(=O)C(C1CCCC1)=C2 | 1.79 0-5h | -17 | 180 | 
O=C(O)COc1cc2cc(C3CCCC3)sc2c(Cl)c1Cl | 1.3 0-5h | -31 | 193 | 
CC(C)(O)c1cc2cc(OCC(=O)O)c(Cl)c(Cl)c2s1 | 4.4 0-5h | -25 | 193 | mequiv of Na+/kg (Mus musculus [4]): 6.24 0-5h; mequiv of Na+/kg (Mus musculus [5]): 2.21 0-5h; mequiv of Na+/kg (Mus musculus [10]): 0.53 0-5h
CCC(O)c1cc2cc(OCC(=O)O)c(Cl)c(Cl)c2s1 (stereo not given) | 3.89 0-5h | -22 | 166 | 
CC(O)c1cc2cc(OCC(=O)O)c(Cl)c(Cl)c2s1 (stereo not given) | 2.86 0-5h | -7 | 183 | 
CC(O)C1=Cc2cc(OCC(=O)O)c(Cl)c(Cl)c2S1(=O)=O (stereo not given) | 0.43 0-5h | -9 | 176 | 
CC(C)Cc1cc2cc(OCC(=O)O)c(Cl)c(Cl)c2s1 | 1.29 0-5h | 4 | 176 | 
C=C(CC)C(=O)c1ccc(OCC(=O)O)c(Cl)c1Cl [ETHACRYNIC ACID] | 4.14 0-5h |  |  | 
NS(=O)(=O)c1cc2c(cc1Cl)NCNS2(=O)=O [HYDROCHLOROTHIAZIDE] |  | -26 | 188 | Initial blood pressure (Rattus norvegicus [13]): 168 mmHg; Delta blood pressure (Rattus norvegicus [15]): -18 mmHg [middle of 4 runs]; Post drug blood pressure (Rattus norvegicus [16]): 156 mmHg and 133 mmHg and 148 mmHg and 150 mmHg
O=C(O)COc1ccc(C(=O)c2cccs2)c(Cl)c1Cl [TICRYNAFEN] | 3.31 0-5h | -14 | 200 | 
